The text below walks through data of ChEMBL document CHEMBL1144415, “Identification of novel low molecular weight CXCR4 antagonists by structural tuning of cyclic tetrapeptide scaffolds” (J Med Chem, 2005).

Experiment [1] concerns the target T1, C-X-C chemokine receptor type 4 (Homo sapiens, UniProt P61073). The experiment is described as follows: Inhibition of [125I]SDF-1 binding to C-X-C chemokine receptor type 4 (CXCR4) expressed in CHO cells. Format: cell-based. In short, it runs like this:
(§1)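 Stable CXCR4-expressing CHO transfectants harvested with trypsin-EDTA, recovered 4 to 5 h in complete growth medium, washed in cold binding buffer (PBS with 2 mg/mL BSA). Cells at 1 × 10⁷ cells/mL incubated with 0.1 nM [¹²⁵I]-SDF-1 for 2 h on ice with agitation. Bound and free separated by centrifugation through oil cushion, gamma counting. IC50 from at least three independent experiments, mean with SD.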

In experiment [2] the target is T1, C-X-C chemokine receptor type 4. The experiment is described as follows: Inhibition of [125I]SDF-1 binding to C-X-C chemokine receptor type 4 (CXCR4) expressed in CHO cells; range = 1-10 uM. The format is cell-based. In short, it runs like this:
as §1

Usually IC50 stands for the concentration at which inhibition is half-maximal. A lower IC50 goes with greater potency in that assay.

T1 sequence (P61073 whole entry): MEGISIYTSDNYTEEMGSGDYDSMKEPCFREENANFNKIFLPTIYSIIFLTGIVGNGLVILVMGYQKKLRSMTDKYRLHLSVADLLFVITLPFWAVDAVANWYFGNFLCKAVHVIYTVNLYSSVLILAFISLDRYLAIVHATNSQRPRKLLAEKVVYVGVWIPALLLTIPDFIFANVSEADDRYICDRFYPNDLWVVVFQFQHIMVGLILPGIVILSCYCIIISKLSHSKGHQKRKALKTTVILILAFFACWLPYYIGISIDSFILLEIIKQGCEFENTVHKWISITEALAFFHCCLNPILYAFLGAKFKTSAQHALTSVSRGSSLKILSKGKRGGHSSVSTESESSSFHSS

As for `N=C(N)NCCC[C@@H]1NC(=O)[C@@H](NC(=O)CCNC(=N)N)CSSC[C@H](C(=O)NCCc2ccc(O)cc2)NC(=O)[C@H](Cc2ccc3ccccc3c2)NC1=O`, in experiment [1], the IC50 was 530 nM. This lies in the sub-micromolar range.

In the case of `N=C(N)NCCC[C@@H]1NC(=O)[C@@H]2CCCN2C(=O)[C@@H](Cc2ccc(O)cc2)NC(=O)CNC(=O)[C@H](Cc2ccc3ccccc3c2)NC1=O`, the concentration for half-maximal inhibition (IC50) in experiment [1] was found to be 1600 nM. Compared with the last compound, the IC50 is about 3-fold higher.

For the compound `N=C(N)NCCC(=O)N[C@H]1C/C=C\C[C@H](C(=O)NCCc2ccc(O)cc2)NC(=O)[C@H](Cc2ccc3ccccc3c2)NC(=O)[C@H](CCCN=C(N)N)NC1=O`, the IC50 in experiment [2] came out at 10000 nM.

In the case of `CN1C(=O)[C@@H](NC(=O)CCN=C(N)N)CSSC[C@H](C(=O)NCCc2ccc(O)cc2)NC(=O)[C@H](Cc2ccc3ccccc3c2)NC(=O)[C@@H]1CCCN=C(N)N`, the half-maximal inhibitory concentration (IC50) in experiment [1] is more than 10000 nM.

Take `N=C(N)NCCC[C@@H]1NC(=O)[C@H](Cc2ccc(O)cc2)NC(=O)/C=C\[C@@H](Cc2ccc3ccccc3c2)NC(=O)[C@@H](CCCNC(=N)N)NC1=O`: in experiment [1] (cho), the concentration for half-maximal inhibition (IC50) was more than 1000 nM.

`N=C(N)NCCC[C@@H]1NC(=O)[C@@H](CCC(N)=O)NC(=O)[C@@H](Cc2ccc(O)cc2)NC(=O)CNC(=O)[C@H](Cc2ccc3ccccc3c2)NC1=O` showed an IC50 in experiment [1] of 170 nM.

With `N=C(N)NCCC[C@@H]1NC(=O)[C@@H](CCC(=O)O)NC(=O)[C@@H](Cc2ccc(O)cc2)NC(=O)CNC(=O)[C@H](Cc2ccc3ccccc3c2)NC1=O`, the IC50 in experiment [1] is 610 nM.

With `N=C(N)NCCC[C@H]1NC(=O)[C@@H](CCCN=C(N)N)NC(=O)[C@H](Cc2ccc(O)cc2)NC(=O)/C=C\[C@@H](Cc2ccc3ccccc3c2)NC1=O`, the IC50 in experiment [1] (cho) was more than 1000 nM.

Consider `N=C(N)NCCC[C@@H]1NC(=O)[C@H]2CCCN2C(=O)[C@@H](Cc2ccc(O)cc2)NC(=O)CNC(=O)[C@H](Cc2ccc3ccccc3c2)NC1=O`, for which the IC50 in experiment [1] amounted to 420 nM.

In experiment [1], `N=C(N)NCCCN[C@H]1CSSC[C@H](C(=O)NCCc2ccc(O)cc2)NC(=O)[C@H](Cc2ccc3ccccc3c2)NC(=O)[C@H](CCCNC(=N)N)NC1=O` returned an IC50 of 1000 nM.
